Experimental data reported in ChEMBL document CHEMBL1157040, “Anti-HSV-1 activity and mechanism of action of some new synthesized substituted pyrimidine, thiopyrimidine and thiazolopyrimidine derivatives” (2010).

Tests used:
Assay type in all cases: functional
Settings in all cases: Human alphaherpesvirus 1, Vero
Human alphaherpesvirus 1 [1] = experiment: Antiviral activity against HSV1 infected in african green monkey Vero cells assessed as inhibition of plaque formation at 5 ug/mL after 1 hr relative to control
Outline: (§1)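 Plaque reduction in Vero cells (DMEM, 10% FBS, pH 7.2–7.4). Virus–compound mixture inoculated onto monolayer for 1 h adsorption. Overlay of DMEM with 2% agarose, incubated at 37 °C until plaques formed. Fixed with 10% formalin for 2 h and stained with crystal violet. % inhibition = (untreated count − treated count)/untreated count × 100.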

Human alphaherpesvirus 1 [2] = experiment: Antiviral activity against HSV1 infected in african green monkey Vero cells assessed as inhibition of plaque formation at 2 ug/mL after 1 hr relative to control; outline: as §1
Human alphaherpesvirus 1 [3] = experiment: Antiviral activity against HSV1 infected in african green monkey Vero cells assessed as reduction of plaque formation at 30 ug/mL pretreated 1 hr before infection measured after 1 hr by virucidal assay relative to control
Outline: (§2)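 Virucidal format. 10⁷ PFU HSV-1 in serum-free DMEM mixed with compound for 1 h. Mixture serially diluted 10-fold three times, and each dilution applied to Vero monolayers (10⁵ cells/ml, grown 2 days) for 1 h. DMEM overlay added, incubated at 37 °C, fixed and stained. % plaque reduction calculated against virus not pretreated with compound.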

Human alphaherpesvirus 1 [4] = experiment: Antiviral activity against HSV1 infected in african green monkey Vero cells assessed as reduction of plaque formation at 20 ug/mL pretreated 1 hr before infection measured after 1 hr by virucidal assay relative to control; outline: as §2
Human alphaherpesvirus 1 [5] = experiment: Antiviral activity against HSV1 infected in african green monkey Vero cells assessed as reduction of plaque formation at 20 ug/mL treated 1 hr after infection measured after 1 hr by replication assay relative to control
Outline: (§3)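 Replication format. Vero cells seeded at 10⁵ cells/ml and grown 2 days at 37 °C. Infected with HSV-1 at 10⁴ PFU/well for 1 h at 37 °C, then unadsorbed virus washed off three times with supplement-free medium. Plaques formed, fixed, stained and counted. % reduction calculated against infected control wells.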

Human alphaherpesvirus 1 [6] = experiment: Antiviral activity against HSV1 infected in african green monkey Vero cells assessed as reduction of plaque formation at 20 ug/mL pretreated 2 hrs before infection measured after 1 hr by adsorption assay relative to control
Outline: (§4)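 Adsorption format. Vero cells seeded at 10⁵ cells/ml and grown 2 days at 37 °C. Compound in supplement-free medium coincubated with cells for 2 h at 4 °C, then washed three times. HSV-1 at 10⁴ PFU/well added to pretreated cells for 1 h. Agarose–DMEM overlay, 37 °C until plaques, formalin fix and crystal violet stain. % plaque reduction calculated against untreated infected cells.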

Human alphaherpesvirus 1 [7] = experiment: Antiviral activity against HSV1 infected in african green monkey Vero cells assessed as reduction of plaque formation at 30 ug/mL pretreated 2 hrs before infection measured after 1 hr by adsorption assay relative to control; outline: as §4
Human alphaherpesvirus 1 [8] = experiment: Antiviral activity against HSV1 infected in african green monkey Vero cells assessed as reduction of plaque formation at 30 ug/mL treated 1 hr after infection measured after 1 hr by replication assay relative to control; outline: as §3
Human alphaherpesvirus 1 [9] = experiment: Antiviral activity against HSV1 infected in african green monkey Vero cells assessed as reduction of plaque formation at 40 ug/mL treated 1 hr after infection measured after 1 hr by replication assay relative to control; outline: as §3
Human alphaherpesvirus 1 [10] = experiment: Antiviral activity against HSV1 infected in african green monkey Vero cells assessed as reduction of plaque formation at 40 ug/mL pretreated 2 hrs before infection measured after 1 hr by adsorption assay relative to control; outline: as §4

SMILES | inhibition at 5 µg/mL (Human alphaherpesvirus 1 [1]) [%] | inhibition at 2 µg/mL (Human alphaherpesvirus 1 [2]) [%] | other results
Cc1ccc(C2NC(=S)NC(c3ccc4c(c3)CCCC4)C2=O)cc1 (stereo not given) | 66 | 0 | –
COc1ccc(C2C(=O)C(c3ccc4c(c3)CCCC4)N=C3SC(C(C)=O)=C(C)N32)cc1OC (stereo not given) | 14 | 0 | –
COc1ccc(C2C(=O)C(c3ccc4c(c3)CCCC4)N=C3SCCC(=O)N32)cc1OC (stereo not given) | 30 | 3 | –
COc1ccc(C2NC(=O)NC(c3ccc4c(c3)CCCC4)C2=O)cc1OC (stereo not given) | 21 | 33 | –
O=C(c1ccc2c(c1)CCCC2)C1OC1c1ccc(Br)cc1 (stereo not given) | 18 | 30 | –
Cc1ccc(C2C(O)C(c3ccc4c(c3)CCCC4)=NN2c2ccccc2)cc1 (stereo not given) | 76 | 76 | –
COc1ccc(C2OC2C(=O)c2ccc3c(c2)CCCC3)cc1OC (stereo not given) | 57 | 24 | –
Cc1ccc(C2NC(=N)NC(c3ccc4c(c3)CCCC4)C2=O)cc1 (stereo not given) | 0 | 4 | –
COc1ccc(C2C(=O)C(c3ccc4c(c3)CCCC4)N=C3SC(C)C(=O)N32)cc1OC (stereo not given) | 100 | 90 | inhibition at 30 µg/mL (Human alphaherpesvirus 1 [3]): 95%; inhibition at 20 µg/mL (Human alphaherpesvirus 1 [4]): 92%; inhibition at 20 µg/mL (Human alphaherpesvirus 1 [5]): 60%; inhibition at 20 µg/mL (Human alphaherpesvirus 1 [6]): 0%; inhibition at 30 µg/mL (Human alphaherpesvirus 1 [7]): 0%; inhibition at 30 µg/mL (Human alphaherpesvirus 1 [8]): 80%
Cc1ccc(C2OC2C(=O)c2ccc3c(c2)CCCC3)cc1 (stereo not given) | 0 | 0 | –
COc1ccc(C2C(=O)C(c3ccc4c(c3)CCCC4)N=C3SCC(=O)N32)cc1OC (stereo not given) | 0 | 0 | –
Cc1ccc(-c2cc(-c3ccc4c(c3)CCCC4)nn2-c2ccccc2)cc1 | 26 | 3 | –
O=C(c1ccc2c(c1)CCCC2)C1OC(c2ccc(Br)cc2)C(C(=O)c2ccc3c(c2)CCCC3)OC1c1ccc(Br)cc1 (stereo not given) | 0 | 0 | –
COc1ccc(C2NC(=S)NC(c3ccc4c(c3)CCCC4)C2=O)cc1OC (stereo not given) | 54 | 27 | –
COc1ccc(C2C(=O)C(c3ccc4c(c3)CCCC4)N=c3s/c(=C/c4ccc(Cl)cc4)c(=O)n32)cc1OC (stereo not given) | 0 | 0 | –
CCOC(=O)SC1=NC(c2ccc3c(c2)CCCC3)C(=O)C(c2ccc(OC)c(OC)c2)N1 (stereo not given) | 19 | 61 | –
COc1ccc(C2NC(SC(C(C)=O)C(C)=O)=NC(c3ccc4c(c3)CCCC4)C2=O)cc1OC (stereo not given) | 95 | 90 | inhibition at 40 µg/mL (Human alphaherpesvirus 1 [9]): 0%; inhibition at 30 µg/mL (Human alphaherpesvirus 1 [3]): 28%; inhibition at 30 µg/mL (Human alphaherpesvirus 1 [7]): 0%; inhibition at 40 µg/mL (Human alphaherpesvirus 1 [10]): 0%; inhibition at 30 µg/mL (Human alphaherpesvirus 1 [8]): 0%
